# Activity calls are given as the source filed them. The calls are words filed in the database; no cut-off is given here.
# Columns and labels:
# [1] = Cytotoxicity against human ChaGo cells after 3 days by MTT assay; format: functional, cell-based; details: 72 h
# How it was run: (§1)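 Cells grown in RPMI-1640 with 25 mM HEPES, 0.25% sodium bicarbonate, 5% FBS and 100 µg/mL kanamycin. Freshly trypsinized cells seeded at 5000 per well, compound added from DMSO-diluted stock, cultured three days. Attached cells stained with MTT, bound dye solubilized, absorbance read at 540 nm. IC50 (50% growth inhibition) averaged from at least six independent determinations.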
# [2] = tested on: BT-474; test: Cytotoxicity against human BT474 cells after 3 days by MTT assay; format: functional, cell-based; details: BT-474, 72 h; how it was run: as §1
# [3] = tested on: HepG2; test: Cytotoxicity against human HepG2 cells after 3 days by MTT assay; format: functional, cell-based; details: HepG2, 72 h; how it was run: as §1
# [4] = tested on: Enterococcus faecalis; test: Antibacterial activity against Enterococcus faecalis ATCC 29212 by broth microdilution method; format: functional
# How it was run: (§2)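 Broth microdilution per NCCLS protocol in Mueller Hinton broth; serial doubling dilutions from 0.5 to 256 µg/mL; final inoculum 5 × 10^5 cfu/mL. MIC taken as lowest concentration with no visible growth judged by turbidity.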
# [5] = Cytotoxicity against human KATO III cells after 3 days by MTT assay; format: functional, cell-based, KATO III cell; details: 72 h; how it was run: as §1
# [6] = tested on: SW-620; test: Cytotoxicity against human SW620 cells after 3 days by MTT assay; format: functional, cell-based; details: SW-620, 72 h; how it was run: as §1
# [7] = tested on: Staphylococcus hominis; test: Antibacterial activity against Staphylococcus hominis ATCC 27844 by broth microdilution method; format: functional; how it was run: as §2
MIC [4] [µg/mL],MIC [7] [µg/mL],SMILES,IC50 [1] [µg/mL],IC50 [2] [µg/mL],IC50 [3] [µg/mL],Activity [4],IC50 [5] [µg/mL],IC50 [6] [µg/mL],Activity [7]
–,–,COC(=O)C[C@H]1[C@]2(C)C[C@]3(O)[C@@](O)(C(=O)C4=C(CC[C@]5(C)C4=CC(=O)O[C@H]5c4ccoc4)[C@]13C)[C@H]2OC(C)=O [MOLUCCENSIN H],> 10,> 10,> 10,inactive,> 10,> 10,inactive
223,256,COC(=O)C[C@H]1[C@]2(C)C[C@@]3(O)[C@]1(C)[C@H]1CC[C@]4(C)C(=C1C(=O)[C@@]3(OC)[C@H]2OC(C)=O)CC(=O)O[C@H]4c1ccoc1 [MOLUCCENSIN I],> 10,> 10,> 10,–,> 10,> 10,–
–,–,COC(=O)C[C@H]1[C@]2(C)C[C@]3(O)[C@@H](C(=O)C4=C5CC(=O)O[C@@H](c6ccoc6)[C@]5(C)CC[C@@H]4[C@]13C)[C@H]2OC(C)=O [MOLUCCENSIN J],> 10,> 10,> 10,inactive,> 10,> 10,inactive

# From ChEMBL document CHEMBL1154912, “Moluccensins H-J, 30-ketophragmalin limonoids from Xylocarpus moluccensis” (J Nat Prod, 2010)
